Measurements as given in article PMC8849394 (Science Advances, 2022).
Ends that are not written are not given here. * marks the point of attachment. FITC = O=C1OC2(c3ccc(O)cc3Oc3cc(O)ccc32)c2ccc(NC(=S)*)cc21

Tests used:
mouse SCLC cells (RP-1) = assay: MTT cell viability, mouse SCLC cells RP-1; format: cell-based; conditions: RP-1, MTT, n = 3
Outline: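 Murine SCLC cells derived from Rb1/Trp53-mutant mouse lung tumors are grown in RPMI1640 with 10% bovine growth serum. Cells are seeded at 1×10^4 per well and treated with bromodomain- or HAT-domain-targeting test compounds. Over 0 to 4 or 6 days, MTT (0.5 mg/ml final) is added for 4 h at 37°C and OD is read at 590 nm, minus a vehicle blank. Triplicates; n = 3.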

human SCLC cell lines [1] = assay: MTT cell viability / short-term proliferation, human SCLC lines; format: cell-based
[2] = test system: human NSCLC (lung adenocarcinoma) cell lines; assay: MTT cell viability / short-term proliferation, human NSCLC lines; format: cell-based; conditions: for growth of NSCLC cells under BRD/HAT inhibitors: MTT
[3] = target: rhodamine-labeled MLL peptide (MLL25); assay: fluorescence polarisation
[4] = target: FITC-labeled MYB peptide (MYB25); assay: fluorescence polarisation
CREBBP = assay: Anti-FLAG immunoprecipitation/immunoblot for CREBBP in H524 cell extracts; format: cell-based, human; conditions: FLAG-tagged M/M, IP relative to input, n = 3
Outline: (§1)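 H524 cells express FLAG-tagged M/M fusion peptide from a doxycycline-inducible promoter. Cells are lysed in RIPA (pH 8.0, with protease inhibitors). Lysates are immunoprecipitated with anti-FLAG or control IgG overnight at 4°C, then protein A/G agarose is added for 4 h at 4°C. Eluates are immunoblotted for FLAG, EP300 and CREBBP. IP band intensity is expressed relative to 5% input; n = 3; unpaired t test.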

H524 SCLC cells = assay: RNA sequencing, GSEA and KEGG analysis, H524 cells; format: cell-based, human; conditions: H524, M/M vs M/M-5A
Outline: (§2)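 SCLC cells express M/M or M/M-5A peptide under a doxycycline-inducible promoter. mRNA is oligo(dT)-purified from 500 ng total RNA, and 100-bp single-end reads are sequenced on an Illumina NextSeq2000. Differential expression signatures come from comparing TPM between experimental and control groups. GSEA is run on the signature using Molecular Signatures Database v7.4 gene sets.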

EP300 = assay: Anti-FLAG immunoprecipitation/immunoblot for EP300 in H524 cell extracts; format: cell-based, human; conditions: FLAG-tagged M/M, IP relative to input, n = 3
Outline: as §1

H209 SCLC cells = assay: RNA sequencing, GSEA and KEGG analysis, H209 cells; format: cell-based, human
Outline: as §2

[5] = target: purified KIX domain of CREBBP (Mus musculus, UniProt P45481); assay: FP assay, direct binding of fluorophore-labeled peptides to CREBBP KIX
purified KIX domain of CREBBP, sequence (P45481 585-672): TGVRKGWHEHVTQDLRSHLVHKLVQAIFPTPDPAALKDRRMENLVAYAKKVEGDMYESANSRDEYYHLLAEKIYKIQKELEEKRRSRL
Outline: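 CREBBP KIX domain (87 residues, 585-672) was expressed from pMAL-c5E in E. coli Rosetta (DE3) and purified by affinity then anion-exchange chromatography. FP probes were N-terminally FITC-labelled MYB peptide and rhodamine-labelled MLL peptide, each at 0.5 µM, in 50 mM Hepes (pH 7.5) with 50 mM NaCl. Plates were incubated 30 min in the dark at room temperature, then read for polarization.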

human SCLC cell lines [6] = assay: Soft agar colony formation, human SCLC lines; format: cell-based; conditions: 2 μM in DMSO; H69, H209, H524; n = 3
[7] = test system: interaction between CREB1 and the KIX domain of CREBBP; conditions: cited from earlier work
[8] = test system: human NSCLC (lung adenocarcinoma) cell lines; assay: Soft agar colony formation, human NSCLC lines; format: cell-based; conditions: 2 μM in DMSO; H1650 (fig. S8A); n = 3
[9] = test system: interaction between CREB1 and the KIX domain of EP300; conditions: cited from earlier work
EP300 KIX domain = EP300 KIX domain (human, UniProt Q09472 565-652); assay: fluorescence polarisation
EP300 KIX domain, sequence (Q09472 565-652): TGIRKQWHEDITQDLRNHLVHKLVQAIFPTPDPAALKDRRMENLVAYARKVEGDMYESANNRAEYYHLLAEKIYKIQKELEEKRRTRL

A627D EP300 KIX = A627D EP300 KIX (human, UniProt Q09472 565-652, A627D); assay: fluorescence polarisation
A627D EP300 KIX, sequence (Q09472 565-652 A627D): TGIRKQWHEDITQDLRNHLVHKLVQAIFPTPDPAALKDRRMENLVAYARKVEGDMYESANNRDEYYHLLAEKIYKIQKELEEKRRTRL

COc1ccc(CCc2nc3cc(-c4c(C)noc4C)ccc3n2C[C@H](C)N2CCOCC2)cc1Cl [SGC-CBP30]
growth of mouse SCLC cells (mouse SCLC cells (RP-1)): did not have any significant effect on the growth
growth of human SCLC cells under BRD/HAT inhibitors (human SCLC cell lines [1]; MTT, n = 3): either insignificant or modest
growth of NSCLC cells under BRD/HAT inhibitors ([2]; n = 3): dose-dependent effects on NSCLC lines

CREBBP KIX domain (from UniProt Q92793 585-672) (domain or fragment)
Kd [3]: 94 µM
Kd [4]: 22 µM

D647A CREBBP KIX domain (from UniProt Q92793 585-672) (domain or fragment)
Kd [4]: 6.7 µM

H-SDDGNILPSDIMDFVLKNTPSMQALGESGGDEDPEKEKRIKELELLLMSTENELKGQQAL-OH [M/M]
binding to CREBBP in cells (CREBBP): confirmed the binding of M/M to both EP300 and CREBBP
gene set enrichment (GSEA), TF target genes (H524 SCLC cells): significantly enriched in the gene sets related to MYB, ATF4, CREB1, and CREBP1/JUN targets
short-term proliferation of SCLC cells (human SCLC cell lines [1]; doxycycline-inducible lentiviral expression of peptide, MTT, n = 3): inhibited the short-term proliferation
growth of lung adenocarcinoma cells, MTT ([2]; doxycycline-inducible lentiviral expression of peptide, n = 3): did not detectably affect the growth of lung adenocarcinoma cell lines
binding to EP300 in cells (EP300): confirmed the binding of M/M to both EP300 and CREBBP
preference EP300 over CREBBP in cells (EP300): bound preferentially to EP300 than to CREBBP
gene set enrichment (GSEA), TF target genes (H209 SCLC cells; H209, M/M vs M/M-5A): significantly enriched in the gene sets related to MYB, ATF4, CREB1, and CREBP1/JUN targets
KEGG pathway small cell lung cancer (H209 SCLC cells; M/M-expressing H209 vs M/M-5A): down-regulated in M/M-expressing H209 cells

SDDGNILPSDIMDFVLKNTPSMQAL [MLL25]
Kd [5]: 94 ± 11 µM

CCC(=O)N1CCOc2c(cc(-c3ccc(OC)c(OC)c3)cc2OC[C@H]2CCCN(C)C2)C1 [I-CBP112]
growth of mouse SCLC cells (mouse SCLC cells (RP-1)): did not have any significant effect on the growth
growth of human SCLC cells under BRD/HAT inhibitors (human SCLC cell lines [1]; MTT, n = 3): either insignificant or modest
growth of NSCLC cells under BRD/HAT inhibitors ([2]; n = 3): dose-dependent effects on NSCLC lines

CC1=NN(c2ccc(C(=O)O)cc2)C(=O)/C1=C\c1ccc(-c2cc(C)c(C)cc2[N+](=O)[O-])o1 [C646]
growth of mouse SCLC cells (mouse SCLC cells (RP-1)): did not have any significant effect on the growth
growth of human SCLC cells under BRD/HAT inhibitors (human SCLC cell lines [1]; MTT, n = 3): either insignificant or modest
growth of NSCLC cells under BRD/HAT inhibitors ([2]; n = 3): dose-dependent effects on NSCLC lines

O=C(Nc1ccc(Cl)cc1)c1cc2ccccc2cc1OP(=O)(O)O [KG-501, 2-naphthol-AS-E-phosphate]
soft agar colony formation of SCLC lines, KG-501 (human SCLC cell lines [6]): inhibited the short-term growth of SCLC lines in culture and colony formation in soft agar
inhibition of CREB1-CREBBP KIX interaction [7]: shown to inhibit the interaction between CREB1 and the KIX domains of EP300 and CREBBP
short-term growth of SCLC lines, KG-501 (human SCLC cell lines [1]; in culture): inhibited the short-term growth of SCLC lines in culture
short-term growth of NSCLC lines, KG-501 ([2]; in culture): did not have a significant effect on NSCLC cell lines
soft agar colony formation of NSCLC lines, KG-501 [8]: did not have a significant effect on NSCLC cell lines
inhibition of CREB1-EP300 KIX interaction [9]: shown to inhibit the interaction between CREB1 and the KIX domains of EP300 and CREBBP

{FITC}-KEKRIKELELLLMSTENELKGQQAL [FITC-labeled MYB peptide (MYB25)]
Kd (EP300 KIX domain): 3.8 ± 0.2 µM
Kd (A627D EP300 KIX): 23 ± 6.2 µM

SDDGNILPSDIMDFVLKNTPSMQAL (also: rhodamine label) [rhodamine-labeled MLL peptide (MLL25)]
Kd (EP300 KIX domain): 40 ± 14 µM
Kd (A627D EP300 KIX): 80 ± 8.5 µM
